This is an account of results in ChEMBL document CHEMBL1136736, “In vitro and in vivo antitumor properties of tetrakis((trishydroxy- methyl)phosphine)gold(I) chloride” (J Med Chem, 2003).

Type in all cases: functional, cell-based
Assay [1] concerns AGS. Briefly: Growth inhibition of AGS cell line at 13.72 nM derived from human gastric carcinoma. The following applies: Stomach. The method in brief:
(§1)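 Tumor cells were exposed to the compound added as a methanol solution and cultured in a 5% CO2 incubator for 7 days (4 days for some table entries). Cells were counted, and percent growth inhibition = (mean control count − mean treated count)/mean control count × 100.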

The subject of assay [2] is AGS. Briefly: Growth inhibition of AGS cell line at 0.54 nM derived from human gastric carcinoma. The following applies: Stomach. The essentials: as §1
Assay [3] relates to LNCaP. The assay can be described thus: Growth inhibition of LNCaP cell line at 13.72 nM derived from prostate cancer. The following applies: Homo sapiens. The essentials: as §1
In assay [4] the test system is HCT-15. The assay can be described thus: Growth inhibition of HCT-15 cell line at 0.54 nM derived from human colon carcinoma. The essentials: as §1
A further assay relates to PC-3. The assay can be described thus: Growth inhibition of PC-3 cell line at 13.72 nM derived from prostate cancer. The following applies: Homo sapiens. The essentials:
as §1

Assay [5] deals with LNCaP. The assay can be described thus: Growth inhibition of LNCaP cell line at 0.54 nM derived from prostate cancer. The following applies: Homo sapiens. The essentials: as §1
Assay [6] has as its system HCT-15. The assay can be described thus: Growth inhibition of HCT-15 cell line at 13.72 nM derived from human colon carcinoma. The method in brief:
as §1

Assay [7] concerns HCT-15. Briefly: Growth inhibition of HCT-15 cell line at 2.74 nM derived from human colon carcinoma. The method in brief:
as §1

In assay [8] the test system is LNCaP. The assay can be described thus: Growth inhibition of LNCaP cell line at 2.74 nM derived from prostate cancer. The following applies: Homo sapiens. The essentials: as §1
Assay [9] relates to AGS. Briefly: Growth inhibition of AGS cell line at 2.74 nM derived from human gastric carcinoma. The following applies: Stomach. The essentials:
as §1

Turning to “TETRAKIS((TRISHYDROXYMETHYL) PHOSPHINE)GOLD(I) CHLORIDE”, the inhibition with AGS [1] turned out to be 59.5%; in the assay on AGS [2], 10.2%; in the assay with LNCaP [3], 83.9%; with HCT-15 [4] it was 22.5%; with PC-3 it was 27%; in the assay with LNCaP [5], 47.4%. The inhibition turned out to be 87.5% in the assay on HCT-15 [6], 58.3% in the assay with HCT-15 [7], 59.2% in the assay on LNCaP [8] and 17.4% in the assay with AGS [9].

As usually defined, the inhibition is the change of the read-out against control, counted positive when it falls. A higher inhibition goes with strong suppression.
